{"source": "ChEMBL document CHEMBL5653631", "about": "“A Potent and Selective ULK1 Inhibitor Suppresses Autophagy and Sensitizes Cancer Cells to Nutrient Stress” (iScience, 2018)", "key": {"[1]": {"target": "Tau-tubulin kinase 1 (Homo sapiens) (UniProt Q5TCY1)", "test": "Inhibition of human recombinant TTBK1 at 40 nM related to control ULK1"}, "[2]": {"target": "[Pyruvate dehydrogenase (acetyl-transferring)] kinase isozyme 4, mitochondrial (Homo sapiens) (UniProt Q16654)", "test": "Inhibition of human recombinant PDHK4 at 40 nM related to control ULK1"}, "[3]": {"target": "T1, Ephrin type-B receptor 4 (Homo sapiens) (UniProt P54760)", "T1 sequence (whole entry)": "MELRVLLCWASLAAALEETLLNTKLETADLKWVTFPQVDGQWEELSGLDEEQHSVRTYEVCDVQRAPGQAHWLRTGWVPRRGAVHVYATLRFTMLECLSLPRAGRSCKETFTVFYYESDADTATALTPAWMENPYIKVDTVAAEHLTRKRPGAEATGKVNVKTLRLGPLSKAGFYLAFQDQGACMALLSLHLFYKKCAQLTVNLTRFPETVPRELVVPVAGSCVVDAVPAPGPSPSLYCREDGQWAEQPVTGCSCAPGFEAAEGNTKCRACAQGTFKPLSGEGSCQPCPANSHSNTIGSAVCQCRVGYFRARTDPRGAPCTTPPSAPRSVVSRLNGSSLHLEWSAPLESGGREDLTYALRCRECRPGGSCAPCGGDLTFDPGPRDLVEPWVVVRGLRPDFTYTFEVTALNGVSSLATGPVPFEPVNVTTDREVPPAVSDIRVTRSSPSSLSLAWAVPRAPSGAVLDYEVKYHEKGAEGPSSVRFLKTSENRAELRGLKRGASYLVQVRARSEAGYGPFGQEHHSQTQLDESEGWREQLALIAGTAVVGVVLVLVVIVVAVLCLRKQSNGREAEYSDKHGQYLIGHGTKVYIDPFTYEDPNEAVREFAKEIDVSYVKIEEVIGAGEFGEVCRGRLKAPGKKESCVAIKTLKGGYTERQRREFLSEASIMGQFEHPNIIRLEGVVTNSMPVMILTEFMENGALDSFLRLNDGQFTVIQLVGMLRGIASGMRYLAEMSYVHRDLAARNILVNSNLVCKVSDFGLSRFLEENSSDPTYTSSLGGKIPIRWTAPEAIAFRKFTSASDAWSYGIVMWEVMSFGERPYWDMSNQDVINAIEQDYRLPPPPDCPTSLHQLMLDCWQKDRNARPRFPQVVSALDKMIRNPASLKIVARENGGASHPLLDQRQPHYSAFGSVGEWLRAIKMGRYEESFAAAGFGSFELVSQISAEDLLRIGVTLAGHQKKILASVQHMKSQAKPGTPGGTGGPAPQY", "test": "Inhibition of human recombinant EphB4 at 40 nM related to control ULK1"}, "[4]": {"target": "Activin receptor type-1-like (Homo sapiens) (UniProt P37023)", "test": "Inhibition of human recombinant ALK1 at 40 nM related to control ULK1", "method_in_brief": "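Radiometric activity assays in a panel of 327 human recombinant kinases, each run in duplicate at one inhibitor concentration. Activity remaining is expressed as percent of vehicle control, and percent inhibition is calculated as 100% minus percent activity remaining.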"}, "[5]": {"target": "Mitogen-activated protein kinase 8 (Homo sapiens) (UniProt P45983)", "sequence (P45983 whole entry)": "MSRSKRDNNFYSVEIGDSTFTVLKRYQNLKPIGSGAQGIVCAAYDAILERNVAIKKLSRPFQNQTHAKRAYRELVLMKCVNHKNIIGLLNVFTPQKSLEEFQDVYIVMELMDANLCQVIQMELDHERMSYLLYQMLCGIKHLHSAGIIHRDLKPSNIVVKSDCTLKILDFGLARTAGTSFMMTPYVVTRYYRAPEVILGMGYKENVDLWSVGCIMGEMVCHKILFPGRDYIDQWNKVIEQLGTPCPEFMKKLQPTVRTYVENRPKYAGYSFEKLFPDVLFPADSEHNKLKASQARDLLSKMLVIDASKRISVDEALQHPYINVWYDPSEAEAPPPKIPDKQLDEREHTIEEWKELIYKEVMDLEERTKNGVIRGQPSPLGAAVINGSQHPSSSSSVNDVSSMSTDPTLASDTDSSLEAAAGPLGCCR", "test": "Inhibition of human recombinant JNK1 at 15 nM related to control ULK1"}, "[6]": {"target": "Cyclin-dependent kinase 6 (Homo sapiens) (UniProt Q00534)", "test": "Inhibition of human recombinant CDK6 at 15 nM in presence of ATP by radiometric assay relative to control"}, "[7]": {"target": "Mitogen-activated protein kinase kinase kinase 9 (Homo sapiens) (UniProt P80192)", "sequence (P80192 whole entry, looked up)": "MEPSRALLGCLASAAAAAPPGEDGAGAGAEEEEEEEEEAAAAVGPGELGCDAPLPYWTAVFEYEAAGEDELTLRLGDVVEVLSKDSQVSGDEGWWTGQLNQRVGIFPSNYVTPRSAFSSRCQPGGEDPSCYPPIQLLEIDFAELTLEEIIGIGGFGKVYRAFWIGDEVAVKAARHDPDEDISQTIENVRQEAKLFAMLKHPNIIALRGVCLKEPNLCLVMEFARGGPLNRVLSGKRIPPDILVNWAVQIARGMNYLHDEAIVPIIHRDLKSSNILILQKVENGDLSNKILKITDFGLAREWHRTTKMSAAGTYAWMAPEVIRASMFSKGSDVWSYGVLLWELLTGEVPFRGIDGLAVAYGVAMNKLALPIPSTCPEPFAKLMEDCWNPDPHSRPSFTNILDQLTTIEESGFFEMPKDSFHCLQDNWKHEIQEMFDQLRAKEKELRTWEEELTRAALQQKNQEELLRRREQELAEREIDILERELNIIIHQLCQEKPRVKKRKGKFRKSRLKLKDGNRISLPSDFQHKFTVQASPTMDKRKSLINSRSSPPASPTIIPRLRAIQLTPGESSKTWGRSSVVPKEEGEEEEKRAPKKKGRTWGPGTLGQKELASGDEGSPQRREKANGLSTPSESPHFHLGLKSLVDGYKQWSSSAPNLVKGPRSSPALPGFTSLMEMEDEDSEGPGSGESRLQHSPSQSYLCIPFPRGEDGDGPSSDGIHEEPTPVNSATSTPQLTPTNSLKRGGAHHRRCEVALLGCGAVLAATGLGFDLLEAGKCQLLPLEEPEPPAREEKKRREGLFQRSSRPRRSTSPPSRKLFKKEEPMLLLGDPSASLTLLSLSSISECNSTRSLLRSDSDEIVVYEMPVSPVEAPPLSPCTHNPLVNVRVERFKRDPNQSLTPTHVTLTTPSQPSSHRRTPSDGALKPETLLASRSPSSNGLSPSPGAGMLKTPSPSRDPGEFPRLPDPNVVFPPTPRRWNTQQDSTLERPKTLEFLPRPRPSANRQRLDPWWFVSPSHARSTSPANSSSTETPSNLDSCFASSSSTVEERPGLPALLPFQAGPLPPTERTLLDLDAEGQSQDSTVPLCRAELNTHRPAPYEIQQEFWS", "test": "Inhibition of human recombinant MLK1 at 15 nM in presence of ATP by radiometric assay relative to control"}, "[8]": {"target": "Serine/threonine-protein kinase WNK2 (Homo sapiens) (UniProt Q9Y3S1)", "test": "Inhibition of human recombinant Wnk2 at 15 nM related to control ULK1"}, "[9]": {"target": "Fibroblast growth factor receptor 3 (Homo sapiens) (UniProt P22607)", "sequence (P22607 23-806 limits assumed)": "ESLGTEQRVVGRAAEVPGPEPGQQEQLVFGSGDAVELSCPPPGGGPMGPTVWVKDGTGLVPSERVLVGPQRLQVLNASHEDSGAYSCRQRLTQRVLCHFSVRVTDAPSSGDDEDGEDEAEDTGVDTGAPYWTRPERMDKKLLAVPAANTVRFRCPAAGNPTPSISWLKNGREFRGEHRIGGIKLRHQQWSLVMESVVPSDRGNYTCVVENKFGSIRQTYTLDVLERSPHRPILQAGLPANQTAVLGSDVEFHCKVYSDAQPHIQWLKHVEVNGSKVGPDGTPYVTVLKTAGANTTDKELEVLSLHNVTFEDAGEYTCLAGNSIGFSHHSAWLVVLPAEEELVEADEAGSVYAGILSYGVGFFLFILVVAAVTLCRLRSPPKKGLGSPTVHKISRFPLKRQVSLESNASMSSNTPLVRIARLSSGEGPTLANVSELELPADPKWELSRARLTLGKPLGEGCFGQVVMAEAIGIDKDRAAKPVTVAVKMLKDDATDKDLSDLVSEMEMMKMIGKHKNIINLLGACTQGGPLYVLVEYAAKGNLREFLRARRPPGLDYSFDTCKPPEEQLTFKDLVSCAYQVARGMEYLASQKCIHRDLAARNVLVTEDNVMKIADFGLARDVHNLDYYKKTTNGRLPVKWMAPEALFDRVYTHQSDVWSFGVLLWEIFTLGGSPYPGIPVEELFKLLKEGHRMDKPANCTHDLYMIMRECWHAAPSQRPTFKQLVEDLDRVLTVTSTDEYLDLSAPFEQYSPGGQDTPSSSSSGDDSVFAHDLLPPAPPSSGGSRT", "test": "Inhibition of human recombinant FGFR3 at 500 nM related to control ULK1"}, "[10]": {"target": "Transcription initiation factor TFIID subunit 1-like (Homo sapiens) (UniProt Q8IZX4)", "sequence (Q8IZX4 whole entry)": "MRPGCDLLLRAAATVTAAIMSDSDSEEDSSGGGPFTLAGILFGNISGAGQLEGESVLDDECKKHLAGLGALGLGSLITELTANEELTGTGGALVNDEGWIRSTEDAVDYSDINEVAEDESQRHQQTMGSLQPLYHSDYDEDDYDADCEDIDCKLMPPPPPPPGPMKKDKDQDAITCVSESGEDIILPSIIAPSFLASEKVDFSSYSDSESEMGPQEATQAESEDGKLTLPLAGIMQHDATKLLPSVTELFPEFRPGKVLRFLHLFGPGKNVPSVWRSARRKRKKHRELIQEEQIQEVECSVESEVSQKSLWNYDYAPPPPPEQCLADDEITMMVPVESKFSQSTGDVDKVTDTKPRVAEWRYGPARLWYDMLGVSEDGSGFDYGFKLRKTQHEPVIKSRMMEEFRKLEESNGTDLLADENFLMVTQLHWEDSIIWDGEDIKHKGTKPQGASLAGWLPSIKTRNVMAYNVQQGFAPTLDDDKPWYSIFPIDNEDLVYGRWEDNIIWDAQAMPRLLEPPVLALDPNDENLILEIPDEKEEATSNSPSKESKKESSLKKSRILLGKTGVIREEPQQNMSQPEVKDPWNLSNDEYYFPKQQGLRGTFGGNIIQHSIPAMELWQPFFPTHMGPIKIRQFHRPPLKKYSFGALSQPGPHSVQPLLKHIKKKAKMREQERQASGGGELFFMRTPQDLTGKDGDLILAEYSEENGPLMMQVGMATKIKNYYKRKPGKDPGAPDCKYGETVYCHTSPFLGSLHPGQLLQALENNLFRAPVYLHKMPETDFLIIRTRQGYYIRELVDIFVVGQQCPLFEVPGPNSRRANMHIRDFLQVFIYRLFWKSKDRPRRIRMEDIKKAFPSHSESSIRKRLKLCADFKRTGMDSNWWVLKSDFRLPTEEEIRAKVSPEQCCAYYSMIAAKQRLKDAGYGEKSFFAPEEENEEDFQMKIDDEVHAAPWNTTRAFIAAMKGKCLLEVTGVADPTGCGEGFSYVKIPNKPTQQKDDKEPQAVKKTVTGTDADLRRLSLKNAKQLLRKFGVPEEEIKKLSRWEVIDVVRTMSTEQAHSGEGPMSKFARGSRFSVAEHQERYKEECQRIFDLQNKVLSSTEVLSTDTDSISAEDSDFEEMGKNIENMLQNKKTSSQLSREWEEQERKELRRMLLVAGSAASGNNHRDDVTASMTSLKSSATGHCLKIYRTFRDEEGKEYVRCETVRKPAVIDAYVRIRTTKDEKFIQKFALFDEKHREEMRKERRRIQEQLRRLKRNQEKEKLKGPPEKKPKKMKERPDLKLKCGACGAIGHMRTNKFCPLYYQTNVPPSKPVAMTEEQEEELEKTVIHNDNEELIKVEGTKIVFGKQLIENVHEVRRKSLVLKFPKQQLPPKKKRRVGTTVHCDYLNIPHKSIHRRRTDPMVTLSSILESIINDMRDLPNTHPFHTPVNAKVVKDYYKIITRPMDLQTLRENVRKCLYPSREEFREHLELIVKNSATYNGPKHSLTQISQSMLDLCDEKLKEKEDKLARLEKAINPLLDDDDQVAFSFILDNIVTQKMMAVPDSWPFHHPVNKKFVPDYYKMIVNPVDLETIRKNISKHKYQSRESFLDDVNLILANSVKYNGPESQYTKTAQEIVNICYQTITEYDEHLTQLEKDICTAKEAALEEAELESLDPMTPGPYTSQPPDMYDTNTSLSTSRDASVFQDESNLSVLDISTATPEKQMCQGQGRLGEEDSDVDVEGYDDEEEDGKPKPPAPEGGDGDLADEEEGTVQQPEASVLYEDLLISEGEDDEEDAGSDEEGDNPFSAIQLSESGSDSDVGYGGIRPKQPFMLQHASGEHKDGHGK", "test": "Inhibition of human recombinant TAF1L at 500 nM in presence of ATP by radiometric assay relative to control"}, "[11]": {"target": "Serine/threonine-protein kinase PAK 6 (Homo sapiens) (UniProt Q9NQU5)", "sequence (Q9NQU5 whole entry, looked up)": "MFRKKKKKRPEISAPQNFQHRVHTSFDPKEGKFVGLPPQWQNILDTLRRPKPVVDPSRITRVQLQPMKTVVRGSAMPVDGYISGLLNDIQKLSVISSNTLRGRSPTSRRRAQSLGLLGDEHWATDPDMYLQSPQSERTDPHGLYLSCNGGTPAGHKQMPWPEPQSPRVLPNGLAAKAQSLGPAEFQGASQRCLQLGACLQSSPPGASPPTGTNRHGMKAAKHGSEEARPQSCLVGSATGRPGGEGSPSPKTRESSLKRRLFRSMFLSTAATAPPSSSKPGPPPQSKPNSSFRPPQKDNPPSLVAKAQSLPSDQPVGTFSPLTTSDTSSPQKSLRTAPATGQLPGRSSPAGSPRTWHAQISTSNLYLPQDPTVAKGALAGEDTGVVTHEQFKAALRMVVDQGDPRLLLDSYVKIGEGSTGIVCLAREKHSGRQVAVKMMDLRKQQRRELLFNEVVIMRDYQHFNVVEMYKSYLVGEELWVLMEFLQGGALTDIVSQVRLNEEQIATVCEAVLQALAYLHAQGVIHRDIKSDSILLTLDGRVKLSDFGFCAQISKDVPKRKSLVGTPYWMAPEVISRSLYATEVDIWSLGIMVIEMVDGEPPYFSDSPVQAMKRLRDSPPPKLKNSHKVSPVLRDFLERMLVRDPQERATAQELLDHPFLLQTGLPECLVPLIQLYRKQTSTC", "test": "Inhibition of human recombinant PAK6 at 500 nM related to control ULK1"}, "[12]": {"target": "T2, Eukaryotic translation initiation factor 2-alpha kinase 3 (Homo sapiens) (UniProt Q9NZJ5)", "T2 sequence (whole entry)": "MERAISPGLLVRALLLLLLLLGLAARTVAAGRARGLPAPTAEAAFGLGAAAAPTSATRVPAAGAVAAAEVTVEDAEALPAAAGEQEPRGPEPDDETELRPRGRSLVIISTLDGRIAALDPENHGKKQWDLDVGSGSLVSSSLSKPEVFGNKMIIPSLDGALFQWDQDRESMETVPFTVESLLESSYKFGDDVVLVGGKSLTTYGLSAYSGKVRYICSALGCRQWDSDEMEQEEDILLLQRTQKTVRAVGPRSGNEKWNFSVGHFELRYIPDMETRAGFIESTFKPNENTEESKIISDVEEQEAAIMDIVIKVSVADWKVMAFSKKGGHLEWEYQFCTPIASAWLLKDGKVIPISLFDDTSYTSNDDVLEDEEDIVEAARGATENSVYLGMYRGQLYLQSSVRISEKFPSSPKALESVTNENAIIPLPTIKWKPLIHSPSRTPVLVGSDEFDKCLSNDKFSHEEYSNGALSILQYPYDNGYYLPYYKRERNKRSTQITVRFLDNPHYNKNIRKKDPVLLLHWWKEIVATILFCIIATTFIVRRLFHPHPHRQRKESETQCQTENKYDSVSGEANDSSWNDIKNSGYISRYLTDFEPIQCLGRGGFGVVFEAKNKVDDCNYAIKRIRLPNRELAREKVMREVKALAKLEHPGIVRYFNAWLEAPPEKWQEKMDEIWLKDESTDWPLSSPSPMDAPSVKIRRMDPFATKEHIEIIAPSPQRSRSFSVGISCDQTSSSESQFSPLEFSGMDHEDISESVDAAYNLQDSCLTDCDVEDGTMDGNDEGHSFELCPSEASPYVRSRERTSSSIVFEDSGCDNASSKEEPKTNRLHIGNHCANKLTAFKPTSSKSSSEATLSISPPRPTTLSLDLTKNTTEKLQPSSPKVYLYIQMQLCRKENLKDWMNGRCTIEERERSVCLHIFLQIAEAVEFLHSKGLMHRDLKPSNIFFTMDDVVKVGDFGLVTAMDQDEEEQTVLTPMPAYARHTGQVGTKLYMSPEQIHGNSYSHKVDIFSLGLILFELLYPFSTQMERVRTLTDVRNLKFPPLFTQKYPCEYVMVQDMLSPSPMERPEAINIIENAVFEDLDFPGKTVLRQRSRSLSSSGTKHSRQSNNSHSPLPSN", "test": "Inhibition of human recombinant PEK at 500 nM in presence of ATP by radiometric assay relative to control"}}}
{"smiles": "O=C(N[C@@H](C1CC1)C(F)(F)F)c1cc(-c2cnn3cc(-c4ccc(F)cc4)cnc23)cs1", "values": [{"measurement": "fold change (FC)", "setting": "[1]", "value": 0}, {"measurement": "fold change (FC)", "setting": "[2]", "value": 0}, {"measurement": "fold change (FC)", "setting": "[3]", "value": 0}, {"measurement": "fold change (FC)", "setting": "[4]", "value": 0.01}]}
{"smiles": "CC(C)[C@H](NC(=O)c1cc(-c2cnn3cc(-c4ccc(OCCN5CCCCC5)cc4)cnc23)cs1)C(F)(F)F", "values": [{"measurement": "fold change (FC)", "setting": "[5]", "value": 0.09}, {"measurement": "inhibition", "setting": "[6]", "value": 8, "unit": "%"}, {"measurement": "inhibition", "setting": "[7]", "value": 0, "unit": "%"}, {"measurement": "fold change (FC)", "setting": "[8]", "value": 0.02}]}
{"smiles": "CNC(=O)c1ccccc1Oc1nc(Nc2cc(OC)c(OC)c(OC)c2)ncc1Br", "values": [{"measurement": "fold change (FC)", "setting": "[9]", "value": 0.57}, {"measurement": "inhibition", "setting": "[10]", "value": 0, "unit": "%"}, {"measurement": "fold change (FC)", "setting": "[11]", "value": 0.26}, {"measurement": "inhibition", "setting": "[12]", "value": 0, "unit": "%"}]}
